From ChEMBL document CHEMBL2093137, “WHO-TDR NTD Screening”
In brackets after ≈: the same amount, converted by molar mass.

Assays:
[1] = WHO-TDR: Cytotoxicity; format: toxicity, cell-based; details: human, MRC5 cells
Plasmodium falciparum K1 = test: WHO-TDR: Malaria; format: functional, organism-based, Homo sapiens; details: Erythrocyte
Summary of the method: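 Following previously published standard procedures, with a reference drug serving as positive control, compounds were tested on the Plasmodium falciparum K1 strain inside human red blood cells. The 10,000-compound diverse set came from Life Chemicals after filtering for drug-likeness and reactive groups. Potency against the parasite appears as IC50.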

Trypanosoma cruzi = test: WHO-TDR: Chagas disease; format: functional, organism-based, Homo sapiens; details: MRC5
Summary of the method: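 Intracellular amastigotes of the Trypanosoma cruzi Tulahuen CL2 beta-galactosidase strain, grown in MRC-5SV2 human lung fibroblast host cells, were tested in a whole-organism screen. The compounds came from a 10,000-member diverse Life Chemicals library that had been filtered for drug-likeness and reactive groups. Previously published standard procedures were followed, with a reference drug as positive control, and potency is reported as IC50.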

[2] = test system: Trypanosoma brucei brucei; test: WHO-TDR: Human African Trypanosomiasis (HAT); format: functional, organism-based; details: Squib-427
Summary of the method: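 Bloodstream forms of the Trypanosoma brucei Squib 427 strain were tested in a whole-organism screen with a diverse library from Life Chemicals of 10,000 compounds. Before screening, the library was filtered for drug-likeness and for reactive groups. The assay used previously published standard procedures and included reference drugs as positive controls. Potency against the parasite is expressed as IC50.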

Leishmania infantum = test: WHO-TDR: Leishmaniasis; format: functional, organism-based, Mus musculus; details: Macrophage
Summary of the method: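 Following previously published standard procedures, a whole-organism screen was run on Leishmania infantum MHOM/MA(BE)/67 amastigotes within murine peritoneal macrophages, with a reference drug as positive control. The 10,000 compounds tested formed a diverse Life Chemicals library filtered for drug-likeness and reactive groups. Potency against the parasite is reported as IC50.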

Onchocerca ochengi = test: WHO-TDR: Onchocerciasis; format: functional; set-up: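 at 12.5 µM on microfilariae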
Summary of the method: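 A diverse library of 10,000 compounds from Life Chemicals, filtered for drug-likeness and reactive groups, was screened against whole microfilariae of Onchocerca ochengi or Onchocerca lienalis. These animal pathogens served as stand-ins for the human parasite. Activity is given as percent inhibition and as IC50.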

Brugia malayi = test: WHO-TDR: Lymphatic Filariasis; format: functional; set-up: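 tested at 10 µM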
Summary of the method: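 A diverse library of 10,000 compounds from Life Chemicals was screened against Brugia malayi microfilariae in a whole-organism assay. The library had been filtered for drug-likeness and reactive groups. Activity is given as percent inhibition and as IC50.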

Schistosoma mansoni = test: WHO-TDR: Schistosomiasis; format: functional; set-up: concentration or dose not given beside the values
Summary of the method: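 A diverse library of 10,000 compounds from Life Chemicals, filtered for drug-likeness and reactive groups, was screened against whole larval and/or adult Schistosoma mansoni worms of the Puerto Rican strain. Previously published standard procedures were followed, with a reference drug as positive control. Activity is given as percent inhibition and as IC50.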

SMILES | IC50 [1] [µg/mL] | IC50 (Plasmodium falciparum K1) [µg/mL] | IC50 (Trypanosoma cruzi) [µg/mL] | IC50 [2] [µg/mL] | IC50 (Leishmania infantum) [µg/mL] | % Inhibition (Onchocerca ochengi) [%] | % Inhibition (Brugia malayi) [%] | % Inhibition (Schistosoma mansoni) [%]
Cc1cc(=O)[nH]c(-n2nc(C)c(CCC(=O)Nc3cc(C)on3)c2C)n1 | > 10.7 | > 10.7 | > 10.7 | > 10.7 | > 10.7 | 100 | 20 | 
O=C(Cc1csc(Nc2cccc(Cl)c2)n1)NCc1ccccn1 | 1.76 (≈ 4.91 µM) | > 10.8 | 1.71 (≈ 4.75 µM) | > 10.8 | 2.55 (≈ 7.11 µM) | 100 | 0 | 
Cc1cc2cc(CNC(=O)c3ccccc3Br)ccc2n1C | > 10.7 | > 10.7 | 0.487 (≈ 1.36 µM) | 3.39 (≈ 9.49 µM) | > 10.7 |  | 0 | 0
O=C(Nc1nnc(-c2ccco2)o1)c1cc(-c2ccccc2)nc2ccccc12 | 2.04 (≈ 5.33 µM) | 9.02 (≈ 23.6 µM) | 0.305 (≈ 0.798 µM) | 3.23 (≈ 8.45 µM) | 3.71 (≈ 9.71 µM) |  | 0 | 0
O=C(CCc1csc(NC(=O)c2cccs2)n1)Nc1nc2ccccc2s1 | > 12.4 | > 12.4 | > 12.4 | > 12.4 | 4.03 (≈ 9.71 µM) | 100 | 0 | 
COc1ccc(-c2cn3c(C(=O)Nc4ccccc4F)csc3n2)cc1 | > 11 | > 11 | > 11 | > 11 | > 11 | 100 | 0 | 
Cc1cc(-c2nnc(SCC(=O)Nc3cccc(C(F)(F)F)c3)o2)c(C)o1 | > 11.9 | > 11.9 | > 11.9 | 4.69 (≈ 11.8 µM) | > 11.9 | 100 | 0 | 
Cc1nc2c(ccc3nc(Nc4nc5ccc(C(C)C)cc5s4)sc32)s1 | 3.59 (≈ 9.04 µM) | 3.97 (≈ 10 µM) | 4.11 (≈ 10.4 µM) | 0.385 (≈ 0.971 µM) | 0.385 (≈ 0.971 µM) |  | 25 | 0
COc1ccc(C(=O)Nc2ccc(SCC(=O)N3CCCC3)nn2)c(OC)c1 | > 12.1 | > 12.1 | > 12.1 | > 12.1 | > 12.1 | 100 | 0 | 
Cc1cc2cc(CNC(=O)c3ccccc3F)ccc2n1C | > 8.89 | > 8.89 | 0.181 (≈ 0.609 µM) | > 8.89 | > 8.89 |  | 0 | 0
O=S(=O)(NCCNc1ccc(Nc2ccccn2)nn1)c1ccccc1C(F)(F)F | 5.08 (≈ 11.6 µM) | 4.71 (≈ 10.7 µM) | > 13.2 | 4.31 (≈ 9.83 µM) | > 13.2 | 100 | 25 | 
Cc1nc2scc(-c3cccc(NC(=O)NC4CCCCC4)c3)n2c(=O)c1C | > 11.9 | > 11.9 | 3.54 (≈ 8.93 µM) | 4.05 (≈ 10.2 µM) | > 11.9 | 100 | 0 | 
COc1ccc(-c2cn3c(C(=O)Nc4ccc(F)cc4F)csc3n2)cc1 | > 11.6 | > 11.6 | > 11.6 | > 11.6 | > 11.6 | 100 | 0 | 
CCOC(=O)Cn1/c(=N/C(=O)CSC(C)=O)sc2ccccc21 | > 10.6 | > 10.6 | > 10.6 | 0.342 (≈ 0.97 µM) | > 10.6 |  | 0 | 0
O=C(Nc1nnc(C2COc3ccccc3O2)o1)c1ccc(F)cc1 (stereo not given) | > 10.2 | > 10.2 | 0.289 (≈ 0.847 µM) | > 10.9 | > 10.2 |  | 25 | 0
Cc1c(C(=O)N2CCC(C)CC2)sc2nc(-c3ccc(F)cc3)cn12 | > 10.7 | > 10.7 | > 10.7 | 0.422 (≈ 1.18 µM) | > 10.7 |  | 0 | 0
Cc1cc2cc(CCNC(=O)C3c4ccccc4Oc4ccccc43)c(O)nc2cc1C | > 12.7 | > 12.7 | > 12.7 | > 12.7 | 0.412 (≈ 0.971 µM) |  | 0 | 0
CCCCCOc1cccc(C(=O)Nc2nnc(-c3ccco3)o2)c1 | 5.71 (≈ 16.7 µM) | > 10.2 | 0.368 (≈ 1.08 µM) | 3.29 (≈ 9.63 µM) | 3.28 (≈ 9.6 µM) |  | 25 | 0
O=C(Nc1nnc(-c2cccnc2)o1)c1cccc(Br)c1 | 8.09 (≈ 23.4 µM) | > 10.4 | 0.705 (≈ 2.04 µM) | > 11 | 3.35 (≈ 9.71 µM) |  | 25 | 0
O=C(Nc1nnc(-c2cccnc2)o1)c1cccc(C(F)(F)F)c1 | 2.99 (≈ 8.96 µM) | > 10 | 0.317 (≈ 0.948 µM) | 3.38 (≈ 10.1 µM) | 3.25 (≈ 9.71 µM) |  | 25 | 0
O=C(Nc1nnc(-c2ccc3c(c2)OCCO3)o1)c1cc(-c2ccccc2)nc2ccccc12 | 4.33 (≈ 9.6 µM) | > 13.5 | 0.434 (≈ 0.963 µM) | 4.27 (≈ 9.49 µM) | 4.37 (≈ 9.71 µM) |  | 70 | 0
CCOc1ccccc1C(=O)NCc1ccc2c(c1)cc(C)n2C | 4.26 (≈ 13.2 µM) | 4.49 (≈ 13.9 µM) | 0.057 (≈ 0.177 µM) | 0.163 (≈ 0.506 µM) | > 9.67 |  | 0 | 0
COc1cccc2sc(Nc3nc4ccc(NC(C)=O)cc4s3)nc12 | > 11.1 | > 11.1 | 0.388 (≈ 1.05 µM) | 2.97 (≈ 8.01 µM) | > 11.1 |  | 90 | 0
Cc1cc2cc(CNC(=O)CC(c3ccccc3)c3ccccc3)ccc2[nH]1 | > 11.1 | > 11.1 | 0.391 (≈ 1.06 µM) | 3.37 (≈ 9.14 µM) | > 11.1 |  | 0 | 0
COc1cccc2sc(Nc3nc(-c4ccncc4)cs3)nc12 | 4.5 (≈ 13.2 µM) | > 10.2 | 0.132 (≈ 0.388 µM) | > 10.2 | > 10.2 |  | 25 | 0
